pIC50: −log10 of the molar value. Values after ≈ are worked out from the molar mass of the structure shown.
Assays:
Phospholipase D2 = Phospholipase D2 (Homo sapiens, UniProt O14939); assay: Inhibition of PLD2 (unknown origin) expressed in human HEK cells by immunoprecipitation; format: cell-based
Method in brief: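 PLD1 or PLD2 immunoprecipitated from HEK-293 cell lysates and captured on plate with an antibody (ELISA format); 08:0 phosphatidylcholine substrate; released choline detected by Amplex Red readout.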

[1] = Microsomal stability in human liver microsomes assessed as intrinsic clearance; format: ADME, Microsome; settings: read-out: CLH
Method in brief: (§1)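 Intrinsic clearance (CLint) determined in rat or human liver microsomes.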

[2] = Microsomal stability in rat liver microsomes assessed as intrinsic clearance; format: ADME, Microsome; settings: read-out: CLH; method in brief: as §1
[3] = Kinetic solubility of compound at pH 6.8; format: physicochemical; settings: buffer, read-out: Kinetic_solubility
Method in brief: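 Kinetic solubility measured at pH 6.8.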

[4] = Clearance in iv dosed rat administered as cassette dose; format: ADME, organism-based; settings: in vivo
Method in brief: (§2)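 Rat IV clearance from cassette dosing; unbound clearance calculated as CL/fu.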

[5] = Unbound clearance in iv dosed rat administered as cassette dose; format: ADME, organism-based; settings: in vivo; method in brief: as §2
Phospholipase D1 = target: T1, Phospholipase D1 (Homo sapiens, UniProt Q13393); assay: Inhibition of PLD1 (unknown origin) expressed in human HEK cells by immunoprecipitation assay; format: cell-based
T1 sequence (Q13393 whole entry): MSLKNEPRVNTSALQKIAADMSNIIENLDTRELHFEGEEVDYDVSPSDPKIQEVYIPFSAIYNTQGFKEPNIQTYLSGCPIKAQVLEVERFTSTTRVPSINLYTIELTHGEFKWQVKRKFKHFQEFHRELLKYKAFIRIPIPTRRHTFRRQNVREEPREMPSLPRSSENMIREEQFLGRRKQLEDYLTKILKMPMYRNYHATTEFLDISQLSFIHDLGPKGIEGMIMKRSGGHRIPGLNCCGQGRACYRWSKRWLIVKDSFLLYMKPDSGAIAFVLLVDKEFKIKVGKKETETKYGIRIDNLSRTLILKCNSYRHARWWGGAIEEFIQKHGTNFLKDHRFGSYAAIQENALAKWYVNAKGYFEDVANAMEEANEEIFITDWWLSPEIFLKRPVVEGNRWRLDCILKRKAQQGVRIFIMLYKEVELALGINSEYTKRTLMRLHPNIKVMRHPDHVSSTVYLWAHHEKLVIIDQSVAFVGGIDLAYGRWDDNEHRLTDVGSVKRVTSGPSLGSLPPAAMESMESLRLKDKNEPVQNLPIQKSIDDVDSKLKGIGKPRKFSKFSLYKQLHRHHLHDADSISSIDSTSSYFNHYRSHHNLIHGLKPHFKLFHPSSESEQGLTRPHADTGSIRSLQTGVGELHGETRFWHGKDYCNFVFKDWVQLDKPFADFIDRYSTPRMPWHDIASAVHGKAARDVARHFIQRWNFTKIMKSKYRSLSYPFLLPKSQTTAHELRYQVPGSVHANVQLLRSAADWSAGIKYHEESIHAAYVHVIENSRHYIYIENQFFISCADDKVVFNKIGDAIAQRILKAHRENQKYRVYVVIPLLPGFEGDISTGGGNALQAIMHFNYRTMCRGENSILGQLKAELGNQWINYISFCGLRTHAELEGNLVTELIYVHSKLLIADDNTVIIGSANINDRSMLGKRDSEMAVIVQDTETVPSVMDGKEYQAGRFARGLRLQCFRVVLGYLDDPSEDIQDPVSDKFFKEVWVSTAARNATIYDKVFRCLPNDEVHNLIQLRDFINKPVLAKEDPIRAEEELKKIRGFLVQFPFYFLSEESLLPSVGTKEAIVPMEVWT

MDR1 (P-gp) = assay: Efflux ratio of apparent permeability from basolateral to apical side over apical to basolateral side in dog MDCK-MDR1 cells; format: ADME, cell-based, Canis lupus familiaris
Method in brief: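 Efflux ratio calculated as Papp(B–A)/Papp(A–B) across MDR1-transfected MDCK monolayers.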

[6] = target: Phospholipase D1 (Homo sapiens) (UniProt Q13393); assay: Inhibition of PLD1 in human Calu-1 cells assessed as reduction in d9-phosphobutanol formation by mass spectrometry-based transphosphatidylation assay

Chain of Phospholipase D2 (O14939 whole entry): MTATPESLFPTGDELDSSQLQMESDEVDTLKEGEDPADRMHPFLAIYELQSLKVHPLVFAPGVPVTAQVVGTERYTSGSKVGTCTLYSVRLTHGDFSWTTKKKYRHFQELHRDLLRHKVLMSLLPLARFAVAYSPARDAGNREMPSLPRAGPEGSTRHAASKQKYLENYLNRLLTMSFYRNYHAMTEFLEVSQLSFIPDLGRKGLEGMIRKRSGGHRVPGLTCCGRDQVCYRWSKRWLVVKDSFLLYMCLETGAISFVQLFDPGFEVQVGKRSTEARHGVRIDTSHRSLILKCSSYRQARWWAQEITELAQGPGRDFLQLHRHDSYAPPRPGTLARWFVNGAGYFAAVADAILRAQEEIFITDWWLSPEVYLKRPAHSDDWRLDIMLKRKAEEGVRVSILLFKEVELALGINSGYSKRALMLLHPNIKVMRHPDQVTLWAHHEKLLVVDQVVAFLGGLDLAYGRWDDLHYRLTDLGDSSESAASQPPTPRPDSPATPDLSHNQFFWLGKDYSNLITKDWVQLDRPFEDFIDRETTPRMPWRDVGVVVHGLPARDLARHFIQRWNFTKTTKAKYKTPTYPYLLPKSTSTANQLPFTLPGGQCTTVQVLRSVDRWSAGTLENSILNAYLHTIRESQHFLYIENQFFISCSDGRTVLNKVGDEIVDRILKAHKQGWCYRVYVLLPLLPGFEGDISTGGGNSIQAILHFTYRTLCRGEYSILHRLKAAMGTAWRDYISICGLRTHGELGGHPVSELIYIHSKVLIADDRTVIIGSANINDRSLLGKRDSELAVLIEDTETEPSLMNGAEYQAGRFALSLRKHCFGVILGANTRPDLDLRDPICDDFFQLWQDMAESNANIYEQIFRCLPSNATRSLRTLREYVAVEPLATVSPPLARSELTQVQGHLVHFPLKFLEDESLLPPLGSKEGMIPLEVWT

Compound	pIC50 (Phospholipase D2)	CLint scaled [1] [mL/min/kg]	CLint scaled [2] [mL/min/kg]	solubility kinetic [3] [µg/mL]	clearance [4] [mL/min/kg]	CL free [5] [mL/min/kg]	pIC50 (Phospholipase D1)	efflux ratio (MDR1 (P-gp))	pIC50 [6]
C[C@@H](CN1CCC2(CC1)C(=O)NCN2c1cccc(F)c1)NC(=O)c1ccc(Br)cc1	7.17	89	312	3.8 (≈ 7.76 µM)	36	> 3800			
C[C@@H]1CN(C(=O)[C@H](C)N2CCC(n3c(=O)[nH]c4ccccc43)CC2)Cc2ccccc21	6.49	> 200	> 300				7.00	22	8.22
CC(=O)N(C)CCN1CCC(n2c(=O)[nH]c3cc(Cl)ccc32)CC1	< 5.00						6.89	24	6.74
C[C@@H](CN1CCC(n2c(=O)[nH]c3ccccc32)CC1)NC(=O)c1ccc(F)cc1	5.25	< 4	170				7.48	82	7.80
C[C@@H](CN1CCC2(CC1)OC(=O)Nc1cccnc12)NC(=O)c1ccc(F)cc1	5.39	13	48	59 (≈ 148 µM)	40	83	6.70	68	7.27
C[C@@H](CN1CCC2(CC1)NC(=O)Nc1ccccc12)NC(=O)c1ccc(F)cc1	< 5.00	14	66	51 (≈ 129 µM)	15	74	6.55	67	6.14
C[C@@H]1CNCCN1C(=O)[C@H](C)N1CCC(n2c(=O)[nH]c3ccccc32)CC1		12	84				6.85	5.4	6.74
C[C@@H]1CN(C(=O)[C@H](C)N2CCC(n3c(=O)[nH]c4ccccc43)CC2)CCN1		< 5	29		39	73	6.49	13	6.72
C[C@@H](C(=O)N1CCNC(C)(C)C1)N1CCC(n2c(=O)[nH]c3ccccc32)CC1	5.15	8	56		39	73	6.44	5.2	6.55
C[C@@H](CN1CCC2(CC1)OC(=O)Nc1cc(F)ccc12)NC(=O)c1ccc(F)cc1	6.00	68	250				7.15	42	7.11
C[C@@H](CN1CCC2(CC1)c1ccccc1NC(=O)N2C)NC(=O)c1ccc(F)cc1	< 5.00	39	113	71 (≈ 173 µM)			< 5.00	93	< 5.00
C[C@@H](CN1CCC2(CC1)OC(=O)NC[C@H]2c1cccc(F)c1)NC(=O)c1ccc(F)cc1	7.19	38	394	61 (≈ 138 µM)	119	308	7.66	12	8.70
C[C@@H](CN1CCC(c2n[nH]c3ccccc23)CC1)NC(=O)c1ccc(F)cc1	< 5.00	42	311				6.01	8	5.38
C[C@@H](CN1CCC(N2CCNC2=O)CC1)NC(=O)c1ccc(F)cc1	< 5.00	< 4	16				< 5.00	7.7	< 5.00
CC[C@H]1CN(C(=O)[C@H](C)N2CCC(n3c(=O)[nH]c4ccccc43)CC2)CCN1	6.04	< 4	59				7.17	50	7.36
C[C@@H](CN1CCC2(CC1)CC(=O)Nc1ccccc12)NC(=O)c1ccc(F)cc1	< 5.00	28	83	59 (≈ 149 µM)	8.6	42	6.31	11	6.34
C[C@@H](CN1CCC(n2c(=O)oc3ccccc32)CC1)NC(=O)c1ccc(F)cc1	< 5.00	23	314				5.03	2	< 5.00
C[C@@H]1CN(C(=O)[C@H](C)N2CCC(n3c(=O)[nH]c4ccccc43)CC2)C[C@H](C)N1	6.70	6.9	43		45	68	7.40	14	7.49
C[C@@H](CN1CCC2(CC1)OC(=O)Nc1ccncc12)NC(=O)c1ccc(F)cc1	5.49	12	50	58 (≈ 146 µM)	48	69	6.96	47	7.11
C[C@@H](CN1CCC2(CC1)OC(=O)Nc1ccccc12)NC(=O)c1ccc(F)cc1	5.89	39	103	76 (≈ 191 µM)	40	172	7.18	218	7.13
C[C@@H](CN1CCC(N2C(=O)Cc3ccccc32)CC1)NC(=O)c1ccc(F)cc1	< 5.00	42	311				5.92	8	5.96

Reference: ChEMBL document CHEMBL5046323, “Discovery of Phospholipase D Inhibitors with Improved Drug-like Properties and Central Nervous System Penetrance” (ACS Med Chem Lett, 2022)
